The source made the active and inactive calls. The rule behind the calls is not given here.
Key:
[1] = tested on: Syrian golden hamster; experiment: Effect on serum HDL level in high fat diet-induced dyslipidemia Syrian Golden hamster model at 100 mg/kg, po administered for 1 week followed by overnight fasting post last dose by clinical bio-analyzer analysis; assay type: ADME, organism-based, Mesocricetus auratus; details: in vivo, 168 h
Method in brief: (§1)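 Male Syrian Golden hamsters (8-10 weeks, 100-120 g), 4 per group, given 45% kCal high fat diet for 4 days, then HFD plus oral dosing in 0.5% w/v NaCMC for one week. After an overnight fast, blood was taken from the retro-orbital plexus under anesthesia and serum was analysed on a clinical bio-analyzer. Mean ± SEM; one-way ANOVA with Bonferroni post-test.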

[2] = organism: Mus musculus; experiment: Activation of Wnt3a/beta-catenin in differentiated mouse 3T3L1 cells assessed as down-regulation of PPARgamma protein expression at 20 uM after 16 to 24 hrs by Western blot analysis
Method in brief: (§2)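 3T3-L1 preadipocytes grown to confluence in high-glucose DMEM/10% FBS, then given differentiation media (0.5 mM IBMX, 5 µg/ml insulin, 250 nM dexamethasone) with or without 20 µM compound. Protein isolated at set time points, lysed with protease/phosphatase inhibitors, BCA-quantified, resolved by 8–12% SDS-PAGE, immunoblotted with ECL detection. β-actin loading control, densitometry normalized to actin, n=3.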

[3] = organism: Mus musculus; experiment: Activation of Wnt3a/beta-catenin in mouse 3T3L1 cells assessed as induction of LEF1 expression at 20 uM after 16 to 24 hrs by Western blot analysis; assay type: cell-based
[4] = tested on: Syrian golden hamster; experiment: Anti-dyslipidemic activity in high fat diet-induced dyslipidemia Syrian Golden hamster model assessed as decrease in serum AST levels at 100 mg/kg, po administered for 1 week followed by overnight fasting post last dose by clinical bio-analyzer analysis; assay type: functional, organism-based; details: Mesocricetus auratus
Method in brief: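 Male Syrian golden hamsters (8–10 wk, 100–120 g), 4 per group, given 45% kcal HFD for 4 days, then 100 mg/kg p.o. in 0.5% NaCMC daily for one week alongside HFD. Blood taken from retro-orbital plexus after overnight fast. TG, HDL, LDL, ALT, AST measured on a clinical bio-analyzer and NEFA by kit. Mean ± SEM, one-way ANOVA with Bonferroni.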

[5] = tested on: Syrian golden hamster; experiment: Induction of reverse cholestrol transport in high fat diet-induced dyslipidemia Syrian Golden hamster model assessed as increase in LCAT mRNA expression in liver at 100 mg/kg, po administered for 1 week by qRT-PCR analysis; assay type: functional, organism-based; details: Mesocricetus auratus
[6] = tested on: 3T3-L1; experiment: Induction of Wnt5b mRNA expression in mouse 3T3L1 cells at 20 uM by qRT-PCR analysis; assay type: functional, cell-based
Method in brief: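 3T3-L1 cells induced with MDI differentiation medium with or without 20 µM. RNA isolated with TRIzol and 500 ng reverse-transcribed to cDNA for real-time PCR. n=3 with triplicates, mean ± SD; one-way ANOVA with Bonferroni post-test.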

[7] = organism: Mus musculus; experiment: Activation of Wnt3a/beta-catenin in differentiated mouse 3T3L1 cells assessed as down-regulation of FAS protein expression at 20 uM after 16 to 24 hrs by Western blot analysis; method in brief: as §2
[8] = organism: Mus musculus; experiment: Activation of Wnt3a/beta-catenin in mouse 3T3L1 cells assessed as down-regulation of cyclinE expression at 20 uM after 16 to 24 hrs by Western blot analysis; assay type: cell-based
[9] = organism: Mus musculus; experiment: Activation of Wnt3a/beta-catenin in mouse 3T3L1 cells assessed as increase in SIRT1 mRNA expression at 20 uM by qRT-PCR analysis; assay type: cell-based
Method in brief: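 3T3-L1 cells differentiated with IBMX/dexamethasone/insulin media with or without 20 µM compound over the differentiation period. RNA extracted with TRIZOL, 500 ng reverse-transcribed to cDNA, then quantitative real-time PCR. Three independent experiments run in triplicate, mean ± SD, one-way ANOVA with Bonferroni posttest.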

[10] = organism: Mus musculus; experiment: Activation of Wnt3a/beta-catenin in mouse 3T3L1 cells assessed as down-regulation of PPARgamma expression at 20 uM after 2 to 6 days in presence of FH353 by Western blot analysis; assay type: cell-based
[11] = tested on: Syrian golden hamster; experiment: Induction of reverse cholestrol transport in high fat diet-induced dyslipidemia Syrian Golden hamster model assessed as decrease in CETP mRNA expression in liver at 100 mg/kg, po administered for 1 week by qRT-PCR analysis; assay type: functional, organism-based; details: Mesocricetus auratus
[12] = tested on: 3T3-L1; experiment: Anti-adipogenic activity in mouse 3T3L1 pre-adipocytes in differentiation media assessed as reduction in lipid accumulation at 20 uM after 20 mins in presence of beta-catenin/TCF complex inhibitor FH353 by Oil Red O absorbance method; assay type: functional, cell-based
Method in brief: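 3T3-L1 cells differentiated with 20 µM compound with or without FH353 (10 µM) in differentiation media. Oil red O extracted and absorbance read at 492 nm, n=3, mean ± SD, Student t test.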

[13] = tested on: Syrian golden hamster; experiment: Anti-dyslipidemic activity in high fat diet-induced dyslipidemia Syrian Golden hamster model assessed as reduction in serum triglycerides levels at 100 mg/kg, po administered for 1 week followed by overnight fasting post last dose by clinical bio-analyzer analysis; assay type: functional, organism-based; details: Mesocricetus auratus; method in brief: as §1
[14] = tested on: Syrian golden hamster; experiment: Induction of reverse cholestrol transport in high fat diet-induced dyslipidemia Syrian Golden hamster model assessed as increase in ABCG5 mRNA expression in eWAT at 100 mg/kg, po administered for 1 week by qRT-PCR analysis; assay type: functional, organism-based; details: Mesocricetus auratus
[15] = organism: Mus musculus; experiment: Activation of Wnt3a/beta-catenin in differentiated mouse 3T3L1 cells assessed as upregulation of phosphorylated LRP6 expression at 20 uM after 16 to 24 hrs by Western blot analysis; method in brief: as §2
[16] = tested on: Syrian golden hamster; experiment: Anti-adipogenic activity in high fat diet-induced dyslipidemia Syrian Golden hamster model assessed as decrease in PPARgamma levels in eWAT at 100 mg/kg, po administered for 1 week by Western blot analysis; assay type: functional, organism-based; details: Mesocricetus auratus
Method in brief: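 Male Syrian golden hamsters (8–10 wk, 100–120 g) fed 45% kcal HFD for 4 days, then dosed orally at 100 mg/kg in 0.5% NaCMC for one week, n=4 per group. Fenofibrate 100 mg/kg p.o. used as positive control. Epididymal WAT proteins Western blotted, three independent experiments.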

[17] = organism: Mus musculus; experiment: Activation of Wnt3a/beta-catenin in differentiated mouse 3T3L1 cells assessed as upregulation of phosphorylated beta-catenin expression at 20 uM after 16 to 24 hrs in presence of beta-catenin/TCF complex inhibitor FH353 by Western blot analysis
Method in brief: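 Confluent 3T3-L1 cells given differentiation media (IBMX/insulin/dexamethasone) with 20 µM compound, with or without the β-catenin/TCF inhibitor FH353 (10 µM). Proteins isolated at 16 and 24 h and Western blotted after SDS-PAGE and nitrocellulose transfer. Blocking in 5% milk/TBS-T, primary antibody overnight at 4 °C, chemiluminescent detection, β-actin control, three independent experiments.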

[18] = tested on: C3H 10T1/2; experiment: Anti-adipogenic activity in mouse differentiated C3H10T1/2 cells assessed as reduction in lipid accumulation at 5 to 20 uM after 20 mins by Oil Red O absorbance method; assay type: functional, cell-based
Method in brief: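 C3H10T1/2 or human MSC differentiated with IBMX/insulin/dexamethasone media containing 5, 10 or 20 µM compound. Cells stained with Oil red O (0.36% in 60% isopropanol, 20 min), dye extracted with isopropanol, absorbance read at 492 nm. n=3, mean ± SD, Student t test against MDI group.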

[19] = tested on: Syrian golden hamster; experiment: Induction of reverse cholestrol transport in high fat diet-induced dyslipidemia Syrian Golden hamster model assessed as increase in ABCG8 mRNA expression in eWAT at 100 mg/kg, po administered for 1 week by qRT-PCR analysis; assay type: functional, organism-based; details: Mesocricetus auratus

Cc1ccc(S(=O)(=O)N(Cc2cn(Cc3cccc(F)c3F)nn2)Cc2cn(S(=O)(=O)c3ccc(C)cc3)c3ccccc23)cc1
Activity [1]: Non-Toxic | Activity [2]: Active | Activity [3]: Active | Activity [4]: Active | Activity [5]: Active | Activity [6]: inactive | Activity [7]: Active | Activity [8]: Active | Activity [9]: Active | Activity [10]: inactive | Activity [11]: Active | Activity [12]: inactive | Activity [13]: Active | Activity [14]: Active | Activity [15]: Active | Activity [16]: Active | Activity [17]: inactive | Activity [18]: Active | Activity [19]: Active

From ChEMBL document CHEMBL4138193, “Novel indole and triazole based hybrid molecules exhibit potent anti-adipogenic and antidyslipidemic activity by activating Wnt3a/β-catenin pathway” (Eur J Med Chem, 2018)
